Reference: PubChem BioAssay
Records with an inconclusive call do not appear.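 Rule for the calls, unless noted: active = RAM network inhibition above 8.4% in each of two replicates, 3 SD over the compound average; inconclusive = above 8.4% inhibition in only one replicate; inactive = 8.4% inhibition or less in each replicate.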

Legend:
[1] = OD615 S. cerevisiae growth inhibition, permissive medium, pilot counter-assay, permissive growth control for S. cerevisiae lifespan shortening project (AID 705;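 active = growth inhibition above 25% in both replicates, a cutoff set 3 SD above the mean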); settings: OD615, 24 h, at 10 µM, active compounds read high
Method in brief: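 System: Engineered DeaD yeast | Buffer or medium: SC raffinose/galactose permissive medium | Incubation: Cells pre-grown 4 h, then 24 h compound exposure, 30 °C humidified | Measured by: Absorbance (optical density) at 615 nm | Read-out: Reduction in yeast growth (OD615)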

[2] = Restrictive medium S. cerevisiae growth inhibition, OD615, pilot screen of yeast lifespan reduction project, restrictive growth control (AID 706;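 active = growth inhibition above a set limit, 3 SD over mean compound inhibition, in both replicates, cut at about 43% in these data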;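 note: modified DeaD lifespan yeast strain shifted to restrictive glucose medium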); settings: OD615, 48 h, at 10 µM, active compounds read high
Method in brief: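 Material: modified S. cerevisiae; Medium: glucose-based CSMM-D restrictive medium; Compound dosing: one concentration, 10 µM final, 0.25% DMSO; Incubation: 48 h compound exposure at 30 °C; Measured by: OD615.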

[3] = viability gain of MRP-1-high H69AR cells under doxorubicin, pilot screen, MRP-1 activator project, CellTiter-Glo, duplicate (AID 807;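 active = viability increase at or above a cutoff of the median across tested compounds plus 3 SD, cut at about 8.5% in these data, passing the limit was not always enough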;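 note: compound pretreatment 18-22 h then 72 h combined with doxorubicin; 0% = doxorubicin alone and 100% = vehicle without doxorubicin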); settings: H69AR viability with doxorubicin, CellTiter-Glo luminescence; at 10 µM; active compounds read high
[4] = growth suppression of beta-catenin knockout HCT116, pilot screen, human colon tumor cells (AID 823;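 active = cell viability at or below a set limit in both duplicate runs, the limit being the all-compound median minus 4 SD, cut at about 23% in these data, passing the limit was not always enough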;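 note: 0% = wells killed by 20 µM Hyamine and 100% = untreated DMSO cell wells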); settings: CellTiter-Glo, 60 h, at 10 µM, active compounds read low
[5] = growth suppression of PTEN-deleted HCT116, pilot screen, cell-based, HCT116 clonal line, CellTiter-Glo (AID 824;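 active = viability at or below 27.92% in each of two runs, the all-compound median minus 4 SD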;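 note: 0% = 20 µM Hyamine control and 100% = vehicle cell control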); settings: 60 h, at 10 µM, active compounds read low
[6] = inhibitors of the yeast RAM network, pilot screen, dse1pr::URA3 reporter, 5-FOA selection (AID 869;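 active = inhibition over a set limit, the all-compound mean plus 3 SD, in both replicate runs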;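 note: 0% = DMSO wells with no growth and 100% = 10 µM 1-NA-PP1 with full growth; RAM network block rescues cells from 5-FOA so hits raise OD615 growth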); settings: S. cerevisiae dse1pr::URA3 5-FOA growth, OD615, 2 d, at 10 µM, active compounds read high
[7] = RAM signaling pathway blockade in yeast – S. cerevisiae, Pdr1DBD-CYC8 efflux-inhibited sensitized strain, primary screen (AID 1298);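 note: 0% = DMSO untreated cells without growth and 100% = 10 µM 1-NA-PP1 full growth; higher means more yeast growth rescued from 5-FOA killing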; settings: S. cerevisiae cbk1-as DSE1-URA3 strain, 5-FOA growth OD615, 2 d; at 50 µM; active compounds read high

O=C(O)C1CN2CCC1CC2 (centres undefined)
inactive: growth inhibition [1] -6.59% | growth inhibition [2] 5.84% | viability increase [3] -0.31% | viability [4] 96.2% | viability [5] 93.3% | inhibition [6] 0.99% | RAM network inhibition [7] -0.77%

CN(C)C1(c2nnnn2-c2ccc(Cl)cc2)CCCCC1
inactive: growth inhibition [1] -14.4% | growth inhibition [2] -18.1% | viability increase [3] 0.76% | viability [4] 86.2% | viability [5] 76.3% | inhibition [6] 2.52% | RAM network inhibition [7] 3.64%

O=C1OCCN1P(=O)(c1ccccc1)c1ccccc1
inactive: growth inhibition [1] -6.19% | growth inhibition [2] 2.02% | viability increase [3] -0.69% | viability [4] 98.4% | viability [5] 98% | inhibition [6] 0.445% | RAM network inhibition [7] -1.04%

O=C(CN1CC(c2ccccc2)CC1=O)Nc1cccc(F)c1 (centres undefined)
inactive: growth inhibition [1] -10.1% | growth inhibition [2] -5.42% | viability increase [3] -4.37% | viability [4] 98.3% | viability [5] 96.5% | inhibition [6] 1.39% | RAM network inhibition [7] 4.67%

CCOc1ccc(-n2c(CC)nc3ccccc3c2=O)cc1
inactive: growth inhibition [1] -2.47% | growth inhibition [2] -8.86% | viability increase [3] -1.18% | viability [4] 88% | viability [5] 89.8% | inhibition [6] 1.81% | RAM network inhibition [7] 3.89%

C=Cn1ccnc1P(=S)(c1ccn(C)c1)c1nccn1C=C
inactive: growth inhibition [1] -2.8% | growth inhibition [2] 18.6% | viability increase [3] 0.29% | viability [4] 100% | viability [5] 99.2% | inhibition [6] 0.94% | RAM network inhibition [7] 1.45%

CCN(c1ccc(C(O)(C(=O)OC)C(F)(F)F)cc1)S(=O)(=O)c1ccccc1 (centres undefined)
inactive: growth inhibition [1] -4.31% | growth inhibition [2] -3.91% | viability increase [3] 0.9% | viability [4] 99.4% | viability [5] 102% | inhibition [6] -0.62% | RAM network inhibition [7] 4.74%

OC12CCCCC1C(c1ccccc1)NCC2 (centres undefined)
inactive: growth inhibition [1] -3.8% | growth inhibition [2] -17.1% | viability increase [3] -2.28% | viability [4] 102% | viability [5] 102% | inhibition [6] 3.24% | RAM network inhibition [7] 3.17%

C=Cn1ccnc1P(=S)(c1nccn1C=C)C1CCCCC1
inactive: growth inhibition [1] 0.2% | growth inhibition [2] -2.3% | viability increase [3] -1.76% | viability [4] 92.3% | viability [5] 93.1% | inhibition [6] 0.82% | RAM network inhibition [7] 3.48%

CCOC(=O)N(CC)c1ccc(C(O)(C(=O)OCC)C(F)(F)F)cc1 (centres undefined)
inactive: growth inhibition [1] -2.74% | growth inhibition [2] -2.65% | viability increase [3] -0.35% | viability [4] 92.5% | viability [5] 95.3% | inhibition [6] 0.745% | RAM network inhibition [7] 0.46%

O=c1cccc2n1CC1CC2CN(Cc2ccc3c(c2)OCO3)C1 (centres undefined)
inactive: growth inhibition [1] -5.27% | growth inhibition [2] 2.45% | viability increase [3] -2.71% | viability [4] 98.1% | viability [5] 94.6% | inhibition [6] 0.6% | RAM network inhibition [7] -0.2%

Cn1cc(C(=O)c2ccccc2)c2ccccc21
inactive: growth inhibition [1] -1.98% | growth inhibition [2] 0.835% | viability increase [3] -1.92% | viability [4] 80.8% | viability [5] 87.1% | inhibition [6] 0.46% | RAM network inhibition [7] -3.38%

CCCCCP(=O)(O)c1ccccc1
inactive: growth inhibition [1] -5.12% | growth inhibition [2] -13.1% | viability increase [3] -1.16% | viability [4] 95.2% | viability [5] 103% | inhibition [6] 0.735% | RAM network inhibition [7] 2.16%

COc1cc(CC2C(=O)N(C)C(=O)N(C)C2=O)ccc1OCc1ccccc1
inactive: growth inhibition [1] -12.6% | growth inhibition [2] -5.52% | viability increase [3] 0.67% | viability [4] 96.9% | viability [5] 95.8% | inhibition [6] 0.87% | RAM network inhibition [7] 5.72%

CN1CCN(c2ncnc3ccc(Br)cc23)CC1
inactive: growth inhibition [1] -1.88% | growth inhibition [2] 5.46% | viability increase [3] -1.88% | viability [4] 94.2% | viability [5] 98.4% | inhibition [6] -0.575% | RAM network inhibition [7] 2.92%

O=c1cccc2n1CC1CC2CN(C(c2ccccc2)c2sc3ncnn3c2O)C1 (centres undefined)
inactive: growth inhibition [1] 4.58% | growth inhibition [2] 3.32% | viability increase [3] -1.49% | viability [4] 93.8% | viability [5] 96.8% | inhibition [6] 1.01% | RAM network inhibition [7] 1.32%

CCOC(=O)C1CCN(/C=C2/C(=O)NC(=O)N(c3ccc(OCC)cc3)C2=O)CC1
inactive: growth inhibition [1] -11.5% | growth inhibition [2] -20.2% | viability increase [3] 1.62% | viability [4] 98% | viability [5] 97.5% | inhibition [6] 1.87% | RAM network inhibition [7] 1.16%
